Shown are actives, neighbours in structure and some others; about 1.9% of the full set was active somewhere.
Runt-CBFb FRET: inhibitors of RUNX1 Runt–CBFb binding, primary screen, biochemical, FRET, Cerulean-Runt, Venus-CBFb, uHTS; Runt-related transcription factor 1 (Homo sapiens) + Core-binding factor subunit beta …; Cerulean-Runt/Venus-CBFb FRET ratio 530/480, 1 h; inhibition, % at 20 µM; actives 0.46% (n = 220,000); AID 1496, 2009;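 active = inhibition over about 50% at 20 µM in the single-dose screen, limit read from the data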;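 also: 0% = DMSO wells and 100% = excess unlabeled CBFb competitor control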
Target sequence (Q01196 whole entry, looked up): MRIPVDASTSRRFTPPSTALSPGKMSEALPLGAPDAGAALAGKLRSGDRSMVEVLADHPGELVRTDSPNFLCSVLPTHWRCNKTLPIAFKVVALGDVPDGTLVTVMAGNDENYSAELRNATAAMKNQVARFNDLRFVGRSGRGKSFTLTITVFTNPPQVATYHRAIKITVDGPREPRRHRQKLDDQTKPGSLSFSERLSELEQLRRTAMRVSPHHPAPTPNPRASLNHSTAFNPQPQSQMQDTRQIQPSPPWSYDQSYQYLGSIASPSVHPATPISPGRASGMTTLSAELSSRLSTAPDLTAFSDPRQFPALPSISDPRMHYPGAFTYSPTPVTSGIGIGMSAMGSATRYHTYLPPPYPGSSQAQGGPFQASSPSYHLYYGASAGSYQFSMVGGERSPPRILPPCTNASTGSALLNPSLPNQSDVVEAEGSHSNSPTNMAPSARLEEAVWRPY
Target sequence (Q13951 whole entry, looked up): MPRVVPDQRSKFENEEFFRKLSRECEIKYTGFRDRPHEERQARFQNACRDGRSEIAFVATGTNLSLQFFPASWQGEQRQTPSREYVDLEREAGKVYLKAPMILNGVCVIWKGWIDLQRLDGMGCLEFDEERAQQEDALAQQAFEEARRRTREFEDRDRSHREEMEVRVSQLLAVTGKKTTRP
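System: Cerulean-labeled Runt domain protein | Quantity: 100 nM of each labeled protein | Schedule: 1 h compound exposure, room temperature | Detection: Fluorescence energy transfer, 422 nm excitation, 530/480 nm emission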
RanGTP-Impb inh: inhibitors of RanGTP-importin-beta interaction, primary screen, biochemical, FRET, CFP-Ran, YFP-importin-beta, homogeneous; Ran GTPase (GTP-bound) - importin-beta complex; cell-free CFP-Ran/YFP-importin-beta FRET ratio; inhibition, % (concentration not given with the values); actives 1.1% (n = 300,000);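 active = more than half of the replicate wells show a fall in the fluorescence ratio signal beyond about 16%, limit read from the data, passing the limit was not always enough; inconclusive = exactly half of the replicate wells pass the set limit; inactive = fewer than half of replicates pass the limit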;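 also: 0% = DMSO wells and 100% = Ran loaded with GDP instead of GTP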
Hck Nef HTS: inhibitors of Nef-activated human Hck kinase, primary screen, biochemical, Z-Lyte FRET, 384-well, Hck-YEEI | inhibition, % at 20 µM | actives 0.68% (n = 220,000) | Recombinant Hck-YEEI plus Nef, Z-Lyte FRET kinase assay | Tyrosine-protein kinase HCK (Homo sapiens), P08631;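 active = Hck-Nef kinase inhibition above about 50%, limit read from the data; inactive = inhibition below that limit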;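 also: 0% = DMSO with Hck plus Nef and 100% = Hck alone without Nef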
TbHK1 inh: Trypanosoma brucei hexokinase 1 inhibitors, primary screen, biochemical, G6PDH-coupled NADH absorbance, MLSCN library; hexokinase 1 [Trypanosoma brucei]; recombinant TbHK1, G6PDH-coupled NADH A340; inhibition, % at 10 µM; actives 0.11% (n = 220,000);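 active = inhibition of 50% or more in the single-dose primary screen; inactive = inhibition below 50%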
Runt-SMMHC FRET: inhibitors of RUNX1 Runt–CBFb-SMMHC binding, primary screen, biochemical, FRET, Cerulean-Runt, Venus-CBFb-SMMHC, uHTS; Runt-related transcription factor 1 (Homo sapiens) + Core-binding factor subunit beta …; Cerulean-Runt/Venus-CBFb-SMMHC FRET ratio 530/480, 1 h; inhibition, % at 20 µM; actives 0.74% (n = 220,000);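 active = mean inhibition across duplicate retests at 20 µM reaching about 50%, limit read from the data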;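 also: 0% = DMSO wells and 100% = wells with excess untagged CBFb-SMMHC; inhibitors lower the FRET ratio by blocking Runt binding to CBFb-SMMHC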
* hit, by the source's call.

What do the screens show for `COc1ccccc1C(=O)NC(CCSC)C(=O)NNC(=O)c1ccncc1` (stereo not drawn)?
RanGTP-Impb inh: 1

How did Cc1ccc(-n2c(O)c(/C=N/Nc3ccc(S(=O)(=O)N4CCOCC4)cc3[N+](=O)[O-])c3ccccc3c2=O)c(C)c1 do in these assays?
Runt-CBFb FRET: 1; RanGTP-Impb inh: 6; Hck Nef HTS: 21; TbHK1 inh: -16; Runt-SMMHC FRET: -2

How did CCCCc1cc(=O)oc2cc(O)ccc12 do in these assays?
Runt-CBFb FRET: 40; RanGTP-Impb inh: 4; Hck Nef HTS: 115*; TbHK1 inh: -13; Runt-SMMHC FRET: 86*

What do the screens show for `O=C(COc1ccccc1Cl)Nc1cccc(S(=O)(=O)NC2=NCCCCC2)c1`?
RanGTP-Impb inh: 1

How did Cn1c(=O)c2c(SCC(=O)N3CCCC3)nc(CC(C)(C)C)nc2n(C)c1=O do in these assays?
RanGTP-Impb inh: 1

Results for CCn1c(C(=O)O)c(CC(=O)Nc2ccc(Br)cc2C)c2ccccc21 ?
RanGTP-Impb inh: 1

Results for CC1(C)Cc2c(C#N)c(NC3CCCCC3)nc(-c3ccco3)c2CO1 ?
Runt-CBFb FRET: 8; RanGTP-Impb inh: 10; Hck Nef HTS: 35; TbHK1 inh: 4; Runt-SMMHC FRET: 9

What do the screens show for `CCn1nc(C)cc1Nc1ccccc1`?
Runt-CBFb FRET: 2; RanGTP-Impb inh: 37*; Hck Nef HTS: -8; TbHK1 inh: 23; Runt-SMMHC FRET: -4

What do the screens show for `CCCCOc1ccc(-c2nnn(C(C)C(=O)OCC)n2)cc1` (stereo not drawn)?
Runt-CBFb FRET: -6; RanGTP-Impb inh: 91*; Hck Nef HTS: -1; TbHK1 inh: -3; Runt-SMMHC FRET: -5

What do the screens show for `Cc1cc(C=C2C(=O)c3ccccc3C2=O)c(C)n1-c1ccc(C(=O)O)cc1`?
Runt-CBFb FRET: 8; RanGTP-Impb inh: 4; Hck Nef HTS: 35; TbHK1 inh: -3; Runt-SMMHC FRET: 2

How did CC1=NN2C(=N)/C(=C\c3cc(C)n(-c4ccccc4)c3C)C(=O)N=C2S1 do in these assays?
Runt-CBFb FRET: -7; RanGTP-Impb inh: 39*; Hck Nef HTS: 25; TbHK1 inh: -1; Runt-SMMHC FRET: 4

Results for Cn1c2ccccc2c(=O)c2ccc(C#CC3(O)CCCCC3)cc21 ?
RanGTP-Impb inh: 165*

What do the screens show for `Cc1ccc2nc(SCC(=O)NCc3ccco3)nc(=O)n2c1`?
RanGTP-Impb inh: -2

How did O=C(O)C=C1CCN(c2ncc(C(F)(F)F)cc2Cl)CC1 do in these assays?
Runt-CBFb FRET: -3; RanGTP-Impb inh: -1; Hck Nef HTS: 1; TbHK1 inh: 0; Runt-SMMHC FRET: -3

Results for Nc1cccc2c1C(=O)N(C(=O)c1cccc(S(=O)(=O)N3CCCCCC3)c1)C2=O ?
Runt-CBFb FRET: 12; RanGTP-Impb inh: 19*; Hck Nef HTS: -19; TbHK1 inh: -2; Runt-SMMHC FRET: 62*

Results for CCCOc1ccccc1C1NC(=O)NC(C)=C1C(=O)OCCOCC (stereo not drawn) ?
Runt-CBFb FRET: -2; RanGTP-Impb inh: 5; Hck Nef HTS: 2; TbHK1 inh: 4; Runt-SMMHC FRET: -2

Results for COc1ccc(CCn2c(=N)c(C(=O)NCC3CCCO3)cc3c(=O)n4ccccc4nc32)cc1 (stereo not drawn) ?
RanGTP-Impb inh: 0

Results for CN1CCc2c(sc3c2C(=O)NC(c2ccco2)N3)C1 (stereo not drawn) ?
Runt-CBFb FRET: 127*; RanGTP-Impb inh: 113*; Hck Nef HTS: 2; TbHK1 inh: -25; Runt-SMMHC FRET: 38

Results for CCOC(=O)C1=C(O)/C(=C/c2cn(CC(=O)N3CCCC3)c3ccccc23)SC1=Nc1ccccc1 ?
Runt-CBFb FRET: 21; RanGTP-Impb inh: 0; Hck Nef HTS: 10; TbHK1 inh: -9; Runt-SMMHC FRET: 83*

What do the screens show for `CCOc1ccccc1N(C(=O)Nc1ccc(Cl)cc1)C1=NCCS1`?
Runt-CBFb FRET: 1; Hck Nef HTS: 0; TbHK1 inh: -3; Runt-SMMHC FRET: -1

Results for COc1ccc(C(=O)/C=C2\Sc3ccccc3N2C)cc1 ?
Runt-CBFb FRET: 31; RanGTP-Impb inh: -1; Hck Nef HTS: 31; TbHK1 inh: -10; Runt-SMMHC FRET: 56*

Results for COc1cc(/C=C/c2ccc3cccc(OC)c3n2)c(OC(C)=O)c([N+](=O)[O-])c1 ?
Runt-CBFb FRET: 0; RanGTP-Impb inh: -2; Hck Nef HTS: -2; TbHK1 inh: -16; Runt-SMMHC FRET: -6

What do the screens show for `COc1ccc(Cn2c(N)c(C#N)c3nc4ccccc4nc32)cc1`?
Runt-CBFb FRET: 80*; RanGTP-Impb inh: 33*; Hck Nef HTS: 10; TbHK1 inh: 3; Runt-SMMHC FRET: 94*

Results for COc1ccccc1C(=O)COC(=O)c1cc(=O)[nH]c2ccccc12 ?
RanGTP-Impb inh: 3

Results for O=CN(/C=C1\Sc2ccccc2C1=O)Cc1ccccc1 ?
Runt-CBFb FRET: 37; RanGTP-Impb inh: inconclusive; Hck Nef HTS: 15; TbHK1 inh: -12; Runt-SMMHC FRET: 67*

Results for O=S(=O)(Nc1c(S(=O)(=O)c2ccccc2)c2nc3ccccc3nc2n1C1CCCCC1)c1ccccc1 ?
Runt-CBFb FRET: 4; RanGTP-Impb inh: 6; Hck Nef HTS: 53*; TbHK1 inh: 15; Runt-SMMHC FRET: 11

Results for CCCN1CCc2c(sc(NC(=O)CCS(=O)(=O)c3ccccc3)c2C(=O)OC)C1 ?
RanGTP-Impb inh: 155*

What do the screens show for `COc1cc(/C=C(\C#N)C(=O)NCc2cccs2)ccc1O`?
Runt-CBFb FRET: 23; RanGTP-Impb inh: 4; Hck Nef HTS: -2; TbHK1 inh: -5; Runt-SMMHC FRET: 58*

How did O=C(NNc1c(Cl)cccc1Cl)c1ccno1 do in these assays?
Runt-CBFb FRET: 1; RanGTP-Impb inh: -6; Hck Nef HTS: 22; TbHK1 inh: 1; Runt-SMMHC FRET: -3

What do the screens show for `CCC1OC2(C)OC(=N)C1(C#N)C(C#N)(C#N)C2c1ccccc1` (stereo not drawn)?
Runt-CBFb FRET: 22; RanGTP-Impb inh: 33*; Hck Nef HTS: 17; TbHK1 inh: -3; Runt-SMMHC FRET: 67

What do the screens show for `O=C(O)C(=O)/C(=C\c1ccc([N+](=O)[O-])cc1)c1ccc2ccccc2n1`?
Runt-CBFb FRET: 15; RanGTP-Impb inh: 9; Hck Nef HTS: -5; TbHK1 inh: -5; Runt-SMMHC FRET: 25

Results for COc1ccc(Nc2nc3ccc(C)cc3cc2C#N)c(OC)c1 ?
Runt-CBFb FRET: -2; RanGTP-Impb inh: -5; Hck Nef HTS: 0; TbHK1 inh: 2; Runt-SMMHC FRET: -23

Results for CCOC(=O)/C(C#N)=C\C=C1C=CN(C)C=C1 ?
RanGTP-Impb inh: 51*; Hck Nef HTS: -2; TbHK1 inh: 1; Runt-SMMHC FRET: -86
